Activity calls are given as the source filed them. The rule behind the calls is not given here.
Key:
[1] = Antioxidant activity assessed as DPPH free radical scavenging activity incubated for 30 mins; assay type: physicochemical
Method in brief: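 DPPH in HPLC-grade solvent mixed with compound in DMSO at 7 concentrations, or with DMSO alone as control. Kept in the dark at rt for 30 min, then A515 read against a blank. % DPPH remaining = A_sample/A_control × 100, plotted against concentration; EC50 taken from the straight line. Triplicate.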

[2] = Antioxidant activity assessed as H2O2 scavenging activity at 100 uM incubated for 20 mins by phenol red based assay; assay type: physicochemical
Method in brief: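 Compound at 100 µM final, or DMSO control, in 0.1 M phosphate buffer pH 7.4 with H2O2 and 0.1 M NaCl, incubated in the dark at 37 °C for 20 min. Phenol red (0.2 mg/mL) and horseradish peroxidase (0.1 mg/mL) added, 15 min at 37 °C. NaOH added, 10 min at rt, A610 read. % reduction = (A_control − A_sample)/A_control × 100.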

[3] = Antioxidant activity assessed as inhibition of the lipid peroxidation at 0.74 mM incubated for 24 hrs by ferric thiocyanate method; assay type: physicochemical; settings: 740 µM
Method in brief: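 Ferric thiocyanate method at 0.74 mM. 10.0 mM DMSO stock combined with methanolic linoleic acid in 0.2 M phosphate buffer pH 7.0. AAPH added, then 24 h at 50 °C in the dark; DMSO served as control. An aliquot was diluted in H2O–DMSO with NH4SCN and FeCl2 in HCl. After 3 min at rt, A546 read. % inhibition relative to control.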

[4] = Potency index, ratio of IC50 for hydroxytyrosol to IC50 for test compound for antioxidant activity assessed as DPPH free radical scavenging activity incubated for 30 mins
[5] = Inhibition of baker's yeast alpha-glucosidase using p-nitrophenyl-alpha-D-glucopyranoside substrate assessed as reduction in p-nitrophenolate formation at 500 uM; settings: Saccharomyces bayanus
Method in brief: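 α-Glucosidase in 0.1 M phosphate buffer pH 6.8 with p-nitrophenyl-α-D-glucopyranoside at K_M (250 µM; K_M 0.25 mM). Inhibitor at 500 µM final or DMSO, DMSO 5% v/v.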

[6] = Inhibition of baker's yeast alpha-glucosidase using p-nitrophenyl-alpha-D-glucopyranoside substrate assessed as inhibition constant for enzyme-compound binding by measuring reduction in p-nitrophenolate formation; design: species or system Saccharomyces cerevisiae
Method in brief: (§1)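 Same α-glucosidase conditions: pH 6.8 phosphate buffer, 25 °C, A400 for p-nitrophenolate, 5% DMSO. Done for inhibitors exceeding 50% inhibition at 500 µM. Rates measured at 5 substrate concentrations from 0.25 to 4.0 K_m, each at a fixed inhibitor concentration, using 2–3 inhibitor concentrations. Lineweaver–Burk double reciprocal plots gave the inhibition mode and constants K_ia (E) and K_ib (ES).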

[7] = Inhibition of baker's yeast alpha-glucosidase using p-nitrophenyl-alpha-D-glucopyranoside substrate assessed as inhibition constant for enzyme-substrate-compound binding by measuring reduction in p-nitrophenolate formation; method in brief: as §1
[8] = Mixed inhibition of baker's yeast alpha-glucosidase using p-nitrophenyl-alpha-D-glucopyranoside substrate assessed as reduction in p-nitrophenolate formation by Lineweaver-Burk plot; settings: Saccharomyces bayanus; method in brief: as §1
[9] = test system: A549; experiment: Antiproliferative activity against human A549 cells after 48 hrs by sulforhodamine B assay; assay type: functional; settings: A549, 48 h
Method in brief: (§2)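 Exponentially growing cells trypsinized into penicillin/streptomycin medium, >97% viable by trypan blue. Seeded per well: 10,000 (A549, HBL-100, HeLa, SW1573), 15,000 (T-47D), 20,000 (WiDr). Treatment began day 1, DMSO stocks 40 mM, 0.25% DMSO as control, triplicate, 48 h. Cells fixed with cold TCA 60 min at 4 °C, SRB stained, OD492 read, medium background subtracted.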

[10] = Antiproliferative activity against human HBL100 cells after 48 hrs by sulforhodamine B assay; assay type: functional; settings: HBL-100, 48 h; method in brief: as §2
[11] = test system: SW1573; experiment: Antiproliferative activity against human SW1573 cells after 48 hrs by sulforhodamine B assay; assay type: functional; settings: SW1573, 48 h; method in brief: as §2
[12] = test system: HeLa; experiment: Antiproliferative activity against human HeLa cells after 48 hrs by sulforhodamine B assay; assay type: functional; method in brief: as §2
[13] = test system: T47D; experiment: Antiproliferative activity against human T47D cells after 48 hrs by sulforhodamine B assay; assay type: functional; method in brief: as §2
[14] = test system: WiDr; experiment: Antiproliferative activity against human WiDr cells after 48 hrs by sulforhodamine B assay; assay type: functional; method in brief: as §2
[15] = Pro-oxidant activity assessed as hydroxyl radical generation through deoxyribose degradation by measuring change in absorbance at 0.83 mM by TBARS based spectrophotometry; assay type: ADME; settings: 830 µM
Method in brief: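 Modified Halliwell deoxyribose assay with the compound at the stated concentration in 0.1 M phosphate buffer pH 7.4, with 2-deoxyribose, H2O2, and FeCl3 premixed with EDTA. Heated 1 h at 37 °C, then TBA in NaOH and trichloroacetic acid added and heated 15 min at 100 °C. Cooled, A532 read; DMSO as control. Repeated without deoxyribose to account for TBARS interference.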

[16] = test system: Saccharomyces bayanus; experiment: Non-competitive inhibition of baker's yeast alpha-glucosidase using p-nitrophenyl-alpha-D-glucopyranoside substrate assessed as reduction in p-nitrophenolate formation by Lineweaver-Burk plot; method in brief: as §1

Oc1cc(/C=N/NC(=[Se])Nc2ccccc2)cc(O)c1O
EC50 [1]: 4.87 µM
inhibition (INH) [2]: 64%
inhibition (INH) [3]: 65.7%
Ratio IC50 [4]: < 3
inhibition [5]: 95%
Ki [6]: 30.3 µM
Ki [7]: 78.4 µM
inhibition [8]: Active
GI50 [9]: 1.5 µM
GI50 [10]: 2 µM
GI50 [11]: 3.9 µM
GI50 [12]: 2.1 µM
GI50 [13]: 2.9 µM
GI50 [14]: 3.7 µM

NNC(=[Se])Nc1cccc2ccccc12
EC50 [1]: 6.65 µM
inhibition (INH) [2]: 56.9%
inhibition (INH) [3]: 21.9%
Ratio IC50 [4]: < 3
Activity [15]: 0.064
inhibition [5]: 14%

Oc1cc(O)c(/C=N/NC(=[Se])Nc2cccc3ccccc23)cc1O
EC50 [1]: 10.7 µM
inhibition (INH) [2]: 4.5%
inhibition (INH) [3]: 43%
Ratio IC50 [4]: < 3
inhibition [5]: 95%
Ki [6]: 33 µM
Ki [7]: 76.8 µM
inhibition [8]: Active
GI50 [9]: 1.7 µM
GI50 [10]: 4 µM
GI50 [11]: 5 µM
GI50 [12]: 3 µM
GI50 [13]: 3.5 µM
GI50 [14]: 5.2 µM

O=Cc1cc(O)c(O)cc1O
EC50 [1]: 5.97 µM
inhibition (INH) [2]: 80.3%
inhibition (INH) [3]: 56.1%
inhibition [5]: inactive
GI50 [9]: > 100 µM
GI50 [10]: > 100 µM
GI50 [11]: > 100 µM
GI50 [12]: > 100 µM
GI50 [13]: > 100 µM
GI50 [14]: > 100 µM

O=c1[nH]cc(F)c(=O)[nH]1 [FLUOROURACIL]
GI50 [10]: 5.5 µM
GI50 [11]: 4.3 µM
GI50 [12]: 15 µM
GI50 [13]: 47 µM
GI50 [14]: 49 µM

O=Cc1ccc(O)cc1 [4-HYDROXYBENZALDEHYDE]
EC50 [1]: > 250 µM
inhibition (INH) [2]: Not Active
inhibition (INH) [3]: Not Active
inhibition [5]: inactive
GI50 [9]: > 100 µM
GI50 [10]: > 100 µM
GI50 [11]: > 100 µM
GI50 [12]: > 100 µM
GI50 [13]: > 100 µM
GI50 [14]: > 100 µM

O=Cc1cc(O)c(O)c(O)c1
EC50 [1]: 15.3 µM
inhibition (INH) [2]: 79.1%
inhibition (INH) [3]: Not Active
inhibition [5]: inactive
GI50 [9]: 7.3 µM
GI50 [10]: 72 µM
GI50 [11]: 38 µM
GI50 [12]: 16 µM
GI50 [13]: 43 µM
GI50 [14]: 39 µM

OCCc1ccc(O)c(O)c1 [HYDROXYTYROSOL]
EC50 [1]: 13.8 µM

O=Cc1ccc(O)c(O)c1 [PROTOCATECHUALDEHYDE]
EC50 [1]: 6.57 µM
inhibition (INH) [2]: 78.3%
inhibition (INH) [3]: 35.7%
inhibition [5]: inactive
GI50 [9]: 42 µM
GI50 [10]: > 100 µM
GI50 [11]: 54 µM
GI50 [12]: 49 µM
GI50 [13]: > 100 µM
GI50 [14]: > 100 µM

Oc1ccc(/C=N/NC(=[Se])Nc2ccccc2)cc1O
EC50 [1]: 8.77 µM
inhibition (INH) [2]: 69%
inhibition (INH) [3]: 66.5%
Ratio IC50 [4]: < 3
Activity [15]: 0.097
inhibition [5]: 81%
Ki [6]: 201 µM
inhibition [16]: Active
GI50 [9]: 2.6 µM
GI50 [10]: 3.8 µM
GI50 [11]: 5.8 µM
GI50 [12]: 3.3 µM
GI50 [13]: 3.7 µM
GI50 [14]: 3.2 µM

Oc1ccc(/C=N/NC(=[Se])Nc2ccccc2)cc1
EC50 [1]: 27.8 µM
inhibition (INH) [2]: 72.5%
inhibition (INH) [3]: 31%
Activity [15]: 0.087
inhibition [5]: 62%
Ki [6]: 336 µM
inhibition [16]: Active
GI50 [9]: 1.4 µM
GI50 [10]: 13 µM
GI50 [11]: 19 µM
GI50 [12]: 3.7 µM
GI50 [13]: 7.2 µM
GI50 [14]: 16 µM

Oc1ccc(/C=N/NC(=S)Nc2ccccc2)cc1O
EC50 [1]: 9.27 µM
inhibition (INH) [2]: 79.3%
inhibition (INH) [3]: 72%
Ratio IC50 [4]: < 3
inhibition [5]: 68%
Ki [6]: 708 µM
Ki [7]: 134 µM
inhibition [8]: Active
GI50 [9]: 1.6 µM
GI50 [10]: 35 µM
GI50 [11]: 24 µM
GI50 [12]: 7 µM
GI50 [13]: 25 µM
GI50 [14]: 27 µM

Oc1cc(/C=N/NC(=[Se])Nc2cccc3ccccc23)cc(O)c1O
EC50 [1]: 8.87 µM
inhibition (INH) [2]: 38.1%
inhibition (INH) [3]: 24.3%
Activity [15]: 0.067
inhibition [5]: 98%
Ki [6]: 154 µM
Ki [7]: 70.3 µM
inhibition [8]: Active
GI50 [9]: 1.7 µM
GI50 [10]: 2.4 µM
GI50 [11]: 2.9 µM
GI50 [12]: 2.3 µM
GI50 [13]: 2.7 µM
GI50 [14]: 3.6 µM

Oc1cc(/C=N/NC(=S)Nc2ccccc2)cc(O)c1O
EC50 [1]: 7 µM
inhibition (INH) [2]: 80%
inhibition (INH) [3]: 59.9%
Ratio IC50 [4]: < 3
inhibition [5]: 70%
Ki [6]: 297 µM
Ki [7]: 86.2 µM
inhibition [8]: Active
GI50 [9]: 9.3 µM
GI50 [10]: 71 µM
GI50 [11]: 49 µM
GI50 [12]: 32 µM
GI50 [13]: 61 µM
GI50 [14]: > 100 µM
